Experimental data from PMC3417325 (FEBS letters, 2010).
Ends that are not written are not given here.

Assays:
S. aureus = conditions: cited from earlier work
[1] = tested on: Staphylococcus aureus ATCC 29213; type: cell-based; conditions: peptide 256 and 128 µg/ml, 15 min exposure, growth monitored 12 h
[2] = ANTS/DPX leakage assay from LUVs
Outline: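 LUVs (250 nm, 600 µM final lipid) were loaded with 12.5 mM ANTS and 45 mM DPX by freeze-thaw and 0.4-µm extrusion, then gel-filtered. Buffer was high-salt (5 mM HEPES, 100 mM NaCl, pH 7.4) or low-salt (10 mM NaCl). Twofold defensin dilutions were added, with a water blank and 0.25% Triton X-100 for 100%. Ex 353/Em 515 nm; % leakage = (Ft−F0)/(F100−F0)×100.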

[3] = SPR, HNP1 peptides on soluble Lipid II immobilized on the chip surface; type: binding; conditions: peptide at 0.1, 1 or 10 µM, supplemental Figure 1
Outline: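 The ligand was short-chain, water-soluble farnesyl (three-isoprene) Lipid II, made with M. flavus vesicles, C18 HPLC-purified and confirmed by mass spectrometry. Signals were corrected by subtracting a control flow-cell.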

Row | Molecule | Activity against Gram-positive bacteria / bactericidal activity (S. aureus) | Bacterial growth after exposure to HNP1 [1] | Leakage from LUVs with increasing content of POPG ([2]; POPC:POPG = 1:0, 3:2, 2:3, 0:1, HNP1 0.19 to 100 µg/ml, 1 h, triplicate) | Membrane activity (leakage from POPG LUVs) ([2]; POPG LUVs, panel of six α-defensins, high and low salt, over 24 h (Figure 1)) | Binding of peptide to immobilized soluble Lipid II [3]
1 | HNP4: fourth α-defensin discovered in neutrophils (VCSCRLVFCRRTELRVGNCLIGGVSFTYCCTRV; disulfide (positions not given here); ends not checked; UniProt P12838 64-96, looked up) | ineffective against Gram-positive bacteria | – | – | – | –
2 | Human Neutrophil Peptide 1 [HNP1] | potently bactericidal | bacterial growth did not measurably recover | increasingly pronounced | reduced | bound Lipid II dose-dependently
3 | HD-5: human α-defensin stored in granules of Paneth cells (peptide, UniProt Q01523 20-94, looked up, Defensin-5) Defensin alpha 5: ESLQERADEATTQKQSGEDNQDLAISFAGNGLSALRTSGSQARATCYCRTGRCATRESLSGVCEISGRLYRLCCR | potently bactericidal | – | – | – | –
